Results gathered from unrelated publications.
Protocols differ between the studies behind these lines.
Target: Serine/threonine-protein kinase Nek1 (NEK1, Homo sapiens, UniProt Q96PY6)
One construct used (Q96PY6 1-1258): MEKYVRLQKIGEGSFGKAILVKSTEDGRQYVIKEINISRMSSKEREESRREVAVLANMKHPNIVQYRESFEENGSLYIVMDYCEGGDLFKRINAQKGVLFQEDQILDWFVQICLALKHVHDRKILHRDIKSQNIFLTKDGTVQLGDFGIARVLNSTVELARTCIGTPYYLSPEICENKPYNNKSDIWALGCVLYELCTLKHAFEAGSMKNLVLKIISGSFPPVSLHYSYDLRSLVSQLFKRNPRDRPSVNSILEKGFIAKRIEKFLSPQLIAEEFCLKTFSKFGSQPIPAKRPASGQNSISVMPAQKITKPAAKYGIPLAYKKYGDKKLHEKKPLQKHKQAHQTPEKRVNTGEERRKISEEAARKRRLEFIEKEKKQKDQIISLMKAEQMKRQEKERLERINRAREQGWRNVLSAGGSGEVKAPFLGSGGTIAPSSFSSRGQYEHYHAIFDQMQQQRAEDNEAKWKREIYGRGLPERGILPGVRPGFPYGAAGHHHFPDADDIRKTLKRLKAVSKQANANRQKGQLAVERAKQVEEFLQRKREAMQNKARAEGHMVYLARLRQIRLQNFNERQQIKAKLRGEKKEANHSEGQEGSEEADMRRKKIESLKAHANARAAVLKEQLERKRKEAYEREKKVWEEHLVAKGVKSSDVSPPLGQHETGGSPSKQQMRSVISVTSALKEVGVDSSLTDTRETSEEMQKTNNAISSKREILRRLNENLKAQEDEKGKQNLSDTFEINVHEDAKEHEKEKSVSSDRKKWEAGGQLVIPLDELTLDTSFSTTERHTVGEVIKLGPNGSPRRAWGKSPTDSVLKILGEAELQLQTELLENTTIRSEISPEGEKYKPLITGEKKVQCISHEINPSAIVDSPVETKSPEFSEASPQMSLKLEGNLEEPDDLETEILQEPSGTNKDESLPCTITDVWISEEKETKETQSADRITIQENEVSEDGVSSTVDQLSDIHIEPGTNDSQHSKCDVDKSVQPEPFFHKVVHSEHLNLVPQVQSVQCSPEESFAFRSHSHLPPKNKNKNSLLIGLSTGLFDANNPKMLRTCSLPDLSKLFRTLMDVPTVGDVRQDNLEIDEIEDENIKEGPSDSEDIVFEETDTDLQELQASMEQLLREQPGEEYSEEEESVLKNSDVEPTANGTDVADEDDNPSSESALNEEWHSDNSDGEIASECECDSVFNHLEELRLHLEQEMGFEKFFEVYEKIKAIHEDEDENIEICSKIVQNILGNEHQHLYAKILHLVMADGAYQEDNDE

Structure (SMILES)	assay	system	setting	measurement	value
CS(=O)(=O)c1cc(C2(NC(=O)c3cncc4c3cnn4-c3ccc(F)cc3)CC2)ccn1	cell-free assay, competition with immobilised ligand	–	1 µM	remaining binding	45%
CCN1CCN(Cc2ccc(NC(=O)c3ccc(C)c(Oc4ccnc5[nH]ccc45)c3)cc2C(F)(F)F)CC1	target engagement in cells, inhibitor, chemoproteomics	A-375	0.5 µM	inhibition	-10.4%
CN1CC(Oc2cnc(C#N)cc2-c2ccn3nc(NC(=O)C4CC4)cc3c2)C1	enzyme activity, inhibitor	–	1 µM	inhibition	8%
CC(C)(C)c1nc2c(s1)c1nc(N)ncc1c1ccc(NS(=O)(=O)c3c(F)cccc3F)c(F)c12	enzyme activity, inhibitor, radiometric	–	1 µM	remaining activity	92%
Nc1c(C(=O)NCc2ccc(C(=O)NCCCC3CCCCC3)cc2)cnn1-c1ccccc1	cell-free assay, competition with immobilised ligand	–	0.1 µM	remaining binding	84%
C[S+]([O-])c1ccc(-c2nc(-c3ccncc3)c(-c3ccc(F)cc3)[nH]2)cc1 (stereo not shown)	cell-free assay	–	0.5 µM	remaining signal	94.7%
C[C@H](c1ccc(F)cc1)N(Cc1cccc(C(=O)O)c1)C(=O)c1cnc2ccccc2c1	cell-free assay, competition with immobilised ligand	–	1 µM	remaining binding	100%
CCCS(=O)(=O)Nc1ccc(F)c(C(=O)c2c[nH]c3ncc(-c4ccc(Cl)cc4)cc23)c1F	enzyme activity, inhibitor	–	1 µM	inhibition	< 20%
Cc1ccc(Nc2nccc(N(C)c3ccc4c(C)n(C)nc4c3)n2)cc1S(N)(=O)=O	enzyme activity, inhibitor	–	0.5 µM	remaining activity	105%
COc1cc2ncnc(Nc3ccc(Oc4ccccc4)c(C)c3C)c2cc1OC	enzyme activity, inhibitor	–	1 µM	inhibition	-2%
C[C@@H]1CN(c2cc(-c3nn(C)c4ccc(OC5(C)CC5)cc34)ncn2)C[C@H](C)O1	cell-free assay, competition with immobilised ligand	–	1 µM	remaining binding	83%
c1cnn2ncc(-c3ccnc(N4CCC45COC5)n3)c2c1	binding	–	1 µM	remaining binding	100%
CCCCNc1ncc2c(-c3ccc(F)cc3)nn(C[C@H]3CC[C@H](N)CC3)c2n1	target engagement in cells, inhibitor, chemoproteomics	–	20 mM	inhibition	-3.7%
C[C@@H]1CN(c2cc(-c3n[nH]c4ccc(OC5(C)CC5)cc34)ncn2)C[C@H](C)O1	cell-free assay, competition with immobilised ligand	–	0.1 µM	remaining binding	100%
Cc1ccc(C(=O)Nc2ccc(CN3CCN(C)CC3)c(C(F)(F)F)c2)cc1C#Cc1cnc2cccnn12	enzyme activity, inhibitor	–	23.5 nM	remaining activity	98%
CS(=O)(=O)CCNCc1ccc(-c2ccc3ncnc(Nc4ccc(OCc5cccc(F)c5)c(Cl)c4)c3c2)o1	cell-free assay	–	0.5 µM	remaining signal	71.8%
Cn1cnc(Br)c1C1=CN(c2ncnc3[nH]cnc23)CCS1	enzyme activity, inhibitor, radiometric	–	50 nM	inhibition	33.1%
COc1cccc2c(NCc3ccccc3)nc(-n3c(N)nc4ccccc43)nc12	target engagement in cells, inhibitor, chemoproteomics	–	20 mM	inhibition	-13%
CC(=O)N1CCC(c2ccc(C(=O)NC3=NCCN3)cc2C(F)(F)F)CC1	cell-free assay, competition with immobilised ligand	–	1 µM	remaining binding	100%
Cc1sc(C(=O)NC2COC2)cc1-n1cc(NC(=O)Nc2c(F)cccc2Cl)cn1	enzyme activity, inhibitor	–	10 µM	remaining activity	90.4%
N#CCCc1ccc2c(c1)-c1[nH]c3ccc([N+](=O)[O-])cc3c1CC(=O)N2	cell-free assay	–	0.5 µM	remaining signal	132%
CCN1CCN(Cc2ccc(NC(=O)c3ccc(C)c(/C=C/c4cnc5[nH]ccc5c4OC)c3)cc2C(F)(F)F)CC1	target engagement in cells, inhibitor, chemoproteomics	A-375	0.5 µM	inhibition	-15.8%
